The RNAGym collection of RNA variant scans (doi:10.1126/science.aae0568)
Variants at the floor of the assay were thinned out.

B1: tRNA (parent)
chain: GUUCCGUUGGCGUAAUGGUAACGCGUCUCCCUCCUAAGGAGAAGACUGCGGGUUCGAGUCCCGUACGGAACG

Variants of: B1
Assay: yeast fitness relative to wild type (ratio to wild type); higher = fitter; tRNA-Arg(CCU), competitive growth, 37 C, YPD
How it was run: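 Start and end populations of a pooled competition were compared by 100-nucleotide paired-end sequencing of gene amplicons. The Saccharomyces cerevisiae strains carried tRNA-Arg(CCU) gene variants at the native genomic locus, synthesised with a 3% per-site mutation rate at 69 sites, and competed in YPD at 37°C for 24 hours in six parallel replicates. Darwinian fitness relative to wild type was based on the change in genotype frequencies. Genotypes required ≥ 100 starting reads, and estimates < 0.5 were set to 0.5.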

| Variant | yeast fitness |
| --- | --- |
| GUUCCGUUGACGUAAUGGUAAGGCGUCUCCCUCCUAGAGAGAAGACUGCGGGUUCGAGUCCCGUACGGAACG | ≤ 0.5 |
| GUUCCGUUGACGUAAUGGUAACGCGUCUCCCUCCUAAGGAGAUGACUGCGGGUUCGAGUCCCGUACGGAACG | 0.781 |
| GUUCCGUUGACGUAAUGGUAACGCGUGUCCCUCCAAAGGAGAAGUCUGCGGGUUCGAGUCCCGUACAGAACG | ≤ 0.5 |
| GUUCCGUUGACGUAAUGGUAACGCGUCUUCCUCCUAAGGAGAAGACUGUGGGUUCAAGUCCCGUACGGAACG | 0.633 |
| GUUCCGUUGACGUAAUGGUAACGCGUCUCCCUCCUAAGGAGAAGACUGCGGGUUCGAGUCCCGUACGGAGCG | 0.743 |
| GUUCCGUUGAAGUGGUGGUAACGCGUCUCCCUCCUAAGGAGAAGACUGCGGGUUCGAGUCCCGUACGGAACG | ≤ 0.5 |
| GUUCCGUUGACGUAAUGGUAAAGCGUCUCCCUCCUAAGGAGAAGACUGCGGGUUCGAGUCCCGUACGGAACG | 0.717 |
| GUUCCGUUGACGUAAUGGUAAGGCGUCUCCCUCCUAAGGAGAAGACUGCGGGUUCGAGUCCCGUACGGAACG | 0.637 |
| GUUCCGUUGACGUAAUGGUAACGUGUCUCCCUCCUAAGGAAAAGACUGUGGGAUCGAGUCCCGUAGGGAACG | ≤ 0.5 |
| GUUCCGUUGAAGUACUGGUAACGAGUCUCCCUCAUAAGGAGAAGAGUGCGGGUUCGAGUCCCGUACCGAACG | ≤ 0.5 |
| GUUCCGUUGACGUAAUGGUAACGCGUCUCGCUCCUCAGGAGAAGACUGCGGGUUCGAAUCCCGUACGGAACG | ≤ 0.5 |
| GUUCCGUUGACGUAAUGGUAACGCGUCUCACUCCUAAGGACAAGACUGCGGGUUCGAGUGCCGUACGGAUCG | 0.645 |
| GUUCCGUUGAAGUAAGGGUAACGCGUCUCCCUCCUAAGGAGAAGACUGCGGGUUCGAGUCCCGUACGGGACG | 0.538 |
| GUUCCGUUGACGUAAUGGUAACGCGUCUCGCUCCUAAGGAGAAGACUGCGGGUUCGAGUGCCAUUUGGAACG | ≤ 0.5 |
| GUUCCGUUGAAGUACUGGUAACGAGUCUCCCUCAUAAGGAGAAGAGUGCGGGUUCGAGUCCCGUACGGAACG | 0.559 |
| GUUCCGUUGACGUAAUGGUAACGCGUCUCACUCCUAAGGAGACGACUGCGGGUUCGUGUCCCGUACGGAACG | ≤ 0.5 |
| GUUCCGUUGAGGUAAUGGUAACGCGUCUCCCUCCUAAGGACAAGUCUGCGGGUUCGAGUCCCGUACGGAACG | ≤ 0.5 |
| GUUCCGUUGACGUAAUGGUAACGCGUCUACCUCGUAAGGAGACGACUGCGGGUUCGAGUGCCGUAUGGAACG | ≤ 0.5 |
| GUUCCGUUGAAGUAAUGGUAACGCGUCUCCCUCCUAAGGAGAAGACUGCGGGUUCGAGUCCCGUACGGAACG | 0.636 |

| Variant | yeast fitness |
| --- | --- |
| GUUCCGUUGACGUAAUGGUAACGCGUCUCCCUCCUAAGGAGAAGGCUGCGGGUUCGAGCCCCGUACGGAACG | 0.616 |
| GUUCCGUUGACGUAAUGGUAACGAGUCUCCCUCCUAAGGAGAAGCCUGCGGGUUCGUGUCCCGUACGGAACG | 0.63 |
| GUUCCGUUGACGUAAUGGUAACGCGUCUCCCUCCUAAGGAGAAGACUGCGGGUUCGGGUCCGGUAUGGAACG | ≤ 0.5 |
| GUUCCGUUGACGUAAUGGUAACGCGUAUCCCUCCUAAGGAGAAGACUGCGGGUUCGAGUCCCGUACGGAACG | 0.801 |
| GUUCCGUUGACGUAAUGGUAACGUGUGUCCCUCCUAAGGAGAAGACUGCGGGUUCGAGUCCCGUACGGAACG | ≤ 0.5 |
| GUUCCGUUGACGUAAUGGUAACGCGUCUGCCUCCUAAGGAGAAGACUGCGGGUUCGAGUCCCGUACGGAACG | 0.522 |
| GUUCCGUUGACGUAAUGGUAACGAGUCUCCCUCCUAAGGAGAAAACUGCGGGUUCGAGUCCCGUUCGGAACG | ≤ 0.5 |
| GUUCCGUUGACGUAAUGGUAACGGGUCUCCCUCUUAAGGAGAAGACUGCGGGUUCGAGUCCCGUACGGAACG | ≤ 0.5 |
| GUUCCGUUGACGUAAUGGUAACGGGUCUCCCUCCUAAGGAGAGGACUGCGGGUUCGAGUCCCGUACGGAACG | ≤ 0.5 |
| GUUCCGUUGACGUAAUGGUAACGCGUCUGCCUCCUAAGGAGAAGACUGCGGGUUCCAGACCCGUACGGAACG | ≤ 0.5 |
| GUUCCGUUGACGUAAUGGUAAUGCGUCUCCCUCCUAAGGAGAAGGCUGCGGGUUCGAGUCCCGUACGGAACG | ≤ 0.5 |
| GUUCCGUUGACGUAAUGGUAACGAGUAUCCCUCCUAAGGAGAAGGCUGCGGGUUCGAGUCCCGUACGGAACG | ≤ 0.5 |
| GUUCCGUUGAUGUAGUGGUAACGCGUCUCUCUCCUAAGGAGAAGACUGCGGGUUCGAGUGCCGUACGGAACG | ≤ 0.5 |
| GUUCCGUUGACGUAAUGGUAACGCGUGUCCCUCCUAAGGAGAAGACUCCGGGUUCGAGUCCAGUACGGAACG | ≤ 0.5 |
| GUUCCGUUGACGUAAUGGUAACGCGUCUGCCUUCUAAGGAGAAGACUGCGGGUUCGAGUCCCGUACGGAACG | ≤ 0.5 |
| GUUCCGUUGACGUAAUGGUAACGGGUCUCCCUCCUAAGGAGAAGACUGCGGGUUCGAGUCCUGUACGGAACG | 0.54 |
| GUUCCGUUGAUGUAAUGGUAACGCGUCUCCCUCCUAAGGAGAUGACUGCGGGUUCGAGUUCCGUACGGAACG | ≤ 0.5 |
| GUUCCGUUGAAGUAAUGGUAACGCGUCUCCCUCCUAAGGAGAAGACUGCGGGUUCGAGUACCGUACGGAACG | ≤ 0.5 |
| GUUCCGUUGACGUAAUGGUAACGCGUUCCACUCCUAAGGAGAAGACUACAGGUUCGAGUCCCGUACGGAACG | 0.985 |
